Like-named read-outs stand apart in the source and are kept apart here.
Columns and labels:
[1] = system: cancerous cells compared to the non-cancerous MCs; conditions: ref Khoury et al. (2022); cited from earlier work
[2] = system: mice; conditions: cited from earlier work
[3] = system: HaCaT-II-4 cells; experiment: Cell death analysis by flow cytometry; assay type: cell-based, human; conditions: 3 μM
How it was run: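 HaCaT-II-4 cells plated at 10^5 cells/ml in 6-well plates, adhered overnight, then exposed to 3 μM test compound for 48 or 72 h at 37 °C, 5% CO2, with a positive control. Harvested cells resuspended in Guava Nexin reagent (Annexin V-PE/7-AAD), 10 min in the dark. Flow cytometry on FL1-H vs FL2-H gave % early apoptosis, late apoptosis and necrosis. Three independent experiments in triplicate; mean ± SEM.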

[4] = system: BALB/c mice; experiment: Preliminary cisplatin treatment in BALB/c mice; assay type: in vivo; conditions: 5 mg/kg dose, after few weeks of treatment, preliminary data
[5] = system: HaCaT-II-4 cells; experiment: Quantification of cellular uptake by ICP-MS; assay type: cell-based, human; conditions: 3 μM, maximum at 24 h
[6] = system: HaCaT-II-4 cells; experiment: Cytotoxicity, WST-1 cell viability assay; assay type: cell-based, human; conditions: read-out: IC50 against HaCaT-II-4 cells, 72 h post-treatment
How it was run: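 HaCaT-II-4 cells (passage 15) in DMEM with 10% FBS and 1% penicillin-streptomycin were seeded at 10,000 cells/100 μL per well. They were exposed for 72 h to 3-fold serial dilutions, 0.023–150 μM. Medium was replaced with fresh DMEM plus WST-1 for 4 h at 37 °C, and absorbance was read at 450 nm for viability. Three independent trials, each in triplicate; mean ± SEM.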

[7] = system: DMBA/TPA-induced skin tumors in BALB/c mice; experiment: DMBA/TPA induced skin carcinogenesis mouse model; assay type: in vivo; conditions: IP weekly; P-PENT 5 and 15 mg/kg, P-HEX 5, 15, 25 mg/kg, cisplatin 2.5 mg/kg
[8] = system: HaCaT-II-4 cells; experiment: Cellular fractionation / intracellular distribution by ICP-MS; assay type: cell-based, human; conditions: 3 μM, 24 h
How it was run: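 HaCaT-II-4 cells adhered overnight at 37 °C, 5% CO2, then treated with 3 μM for 24 h. Washed thrice in cold PBS, trypsinised, pelleted (350 g, 5 min, 4 °C) and washed in PBS. Kit buffers gave the cytoplasmic fraction (on ice 5 min, 500 g), the membrane/organelle fraction (on ice 5 min, 8000 g) and a nuclear/cytoskeletal pellet. Results are % platinum per fraction; three independent experiments in triplicate, mean ± SEM.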

[9] = of body weight in mice, ref O'Dwyer et al., 1985, Korst et al., 1997

In the case of `COc1ccnc2c1ccc1c(OC)ccnc12.NC1CCCCC1N.O=[N+]([O-])[O-].O=[N+]([O-])[O-].[OH-].[OH-].[Pt+4]` [47OMESS(IV)], the “greater selectivity toward the cancerous cells compared to the non-cancerous MCs” value [1] is listed as 17–22 fold.
In the case of `N.N.O=C([O-])C1(C(=O)[O-])CCC1.[Pt+2]` [Carboplatin], the MTD as platinum [2, 9] is listed as 31.53 mg Pt/Kg.
In the case of `N.N.[Cl][Pt][Cl]` [Cisplatin], the MTD as platinum ([2]; BALB/c mice, ref Aston et al. (2017)) is listed as 3.9 mg Pt/Kg, the necrosis ([3]; 48 or 72 h) is listed as “No evidence of significant necrosis” and the “early and late apoptosis compared to the negative control” value ([3]; 48 h and 72 h) is listed as “significant (p < 0.0001) increase in both early and late apoptosis”. The mortality [4] was “causes significant mortality”, the maximum cellular uptake [5] was 380 nmol/10^6 cells and the IC50 [6] was 6.7 ± 0.76 µM. For the same molecule, the “week from which tumor volume was significantly decreased compared to control” value [7] was 4 week, the “accumulation in cytoplasmic fraction (CF)” value [8] was 38% and the “accumulation in membrane and organelle (MO) fraction” value [8] was 47%. The “accumulation in nuclear and cytoskeletal (NC) fraction” value [8] was 15%.
For `O=C1[O][Pt]2([NH][C@@H]3CCCC[C@H]3[NH]2)[O]C1=O` [Oxaliplatin], the MTD as platinum [2, 9] is listed as 9.82 mg Pt/Kg.

Source: article PMC11566320 (Current Research in Pharmacology and Drug Discovery, 2024)
